Laboratory results: ChEMBL document CHEMBL3739273, “Synthesis, biological activity evaluation and molecular docking studies of novel coumarin substituted thiazolyl-3-aryl-pyrazole-4-carbaldehydes” (Bioorg Med Chem Lett, 2015)
In brackets after ≈: the same amount, converted by molar mass. Activity calls are given as the source filed them. The rule behind the calls is not given here.

Tests used:
Escherichia coli [1] = experiment: Antibacterial activity against Escherichia coli ATCC 8739 after 24 hrs by microtiter plate method; type: functional; conditions: ATCC 8739, 24 h
How it was run: (§1)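 Test concentrations reported in µg/mL. Gentamycin sulfate and ampicillin were the reference drugs.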

Staphylococcus aureus [2] = experiment: Antibacterial activity against methicillin-resistant Staphylococcus aureus NCTC 13616 after 24 hrs by microtiter plate method; type: functional; conditions: NCTC 13616, 24 h
Bacillus spizizenii [3] = experiment: Antibacterial activity against Bacillus subtilis ATCC 6633 after 24 hrs by microtiter plate method; type: functional; conditions: ATCC 6633, 24 h; how it was run: as §1
Bacillus cereus [4] = experiment: Antibacterial activity against Bacillus cereus ATCC 14579 after 24 hrs by microtiter plate method; type: functional; conditions: ATCC 14579, 24 h; how it was run: as §1
Escherichia coli [5] = experiment: Bactericidal activity against Escherichia coli ATCC 8739 after 24 hrs; type: functional; conditions: ATCC 8739, 24 h, read-out: MBC99.9
How it was run: (§2)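 MBC determined by a standard MBC protocol alongside the MIC, with values in µg/mL. Gentamycin sulfate and ampicillin were the references.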

Staphylococcus aureus [6] = experiment: Bactericidal activity against methicillin-resistant Staphylococcus aureus NCTC 13616 after 24 hrs; type: functional; conditions: NCTC 13616, 24 h, read-out: MBC99.9
How it was run: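 MBC determined by a standard MBC protocol run alongside the MIC determination. Gentamycin sulfate and ampicillin served as reference drugs.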

Bacillus spizizenii [7] = experiment: Bactericidal activity against Bacillus subtilis ATCC 6633 after 24 hrs; type: functional; conditions: ATCC 6633, 24 h, read-out: MBC99.9; how it was run: as §2
Bacillus cereus [8] = experiment: Bactericidal activity against Bacillus cereus ATCC 14579 after 24 hrs; type: functional; conditions: ATCC 14579, 24 h, read-out: MBC99.9; how it was run: as §2
[9] = Anticancer activity against human DU145 cells assessed as cell viability after 48 hrs by MTT assay; type: functional, cell-based; conditions: DU-145, 48 h
How it was run: (§3)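 MTT cytotoxicity assay in human DU-145 prostate, MCF-7 breast and HeLa cervical cancer cell lines. Doxorubicin was the reference drug.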

MCF7 = experiment: Anticancer activity against human MCF7 cells assessed as cell viability after 48 hrs by MTT assay; type: functional, cell-based; conditions: MCF7, 48 h; how it was run: as §3
HeLa = experiment: Anticancer activity against human HeLa cells assessed as cell viability after 48 hrs by MTT assay; type: functional, cell-based; how it was run: as §3
Bacillus cereus [10] = experiment: Antibacterial activity against Bacillus cereus ATCC 14579 assessed as growth inhibition at 100 ug/ml after 24 hrs by agar well diffusion method; type: functional
How it was run: (§4)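 Agar well diffusion. Compounds were tested at 10, 20, 100, 200 and 300 µg/mL, and the zone of inhibition was measured in mm. Gentamycin sulfate was the reference drug.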

Bacillus spizizenii [11] = experiment: Antibacterial activity against Bacillus subtilis ATCC 6633 assessed as growth inhibition at 100 ug/ml after 24 hrs by agar well diffusion method; type: functional, organism-based; how it was run: as §4
Proteus vulgaris [12] = experiment: Antibacterial activity against Proteus vulgaris ATCC 13315 assessed as growth inhibition at 100 ug/ml after 24 hrs by agar well diffusion method; type: functional; how it was run: as §4
Staphylococcus aureus [13] = experiment: Antibacterial activity against methicillin-resistant Staphylococcus aureus NCTC 13616 assessed as growth inhibition at 100 ug/ml after 24 hrs by agar well diffusion method; type: functional, organism-based
How it was run: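 Agar well diffusion assay with compounds applied to wells at several concentrations, including the 100 level reported here. The zone of inhibition was measured in mm. Gentamycin sulfate was the standard drug.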

Klebsiella pneumoniae [14] = experiment: Antibacterial activity against Klebsiella pneumoniae ATCC 43816 assessed as growth inhibition at 100 ug/ml after 24 hrs by agar well diffusion method; type: functional; how it was run: as §4
Escherichia coli [15] = experiment: Antibacterial activity against Escherichia coli ATCC 8739 assessed as growth inhibition at 100 ug/ml after 24 hrs by agar well diffusion method; type: functional; how it was run: as §4
Klebsiella pneumoniae [16] = experiment: Antibacterial activity against Klebsiella pneumoniae ATCC 43816 after 24 hrs by microtiter plate method; type: functional; conditions: ATCC 43816, 24 h; how it was run: as §1
Proteus vulgaris [17] = experiment: Antibacterial activity against Proteus vulgaris ATCC 13315 after 24 hrs by microtiter plate method; type: functional; conditions: ATCC 13315, 24 h; how it was run: as §1
Klebsiella pneumoniae [18] = experiment: Bactericidal activity against Klebsiella pneumoniae ATCC 43816 after 24 hrs; type: functional; conditions: ATCC 43816, 24 h, read-out: MBC99.9; how it was run: as §2
Proteus vulgaris [19] = experiment: Bactericidal activity against Proteus vulgaris ATCC 13315 after 24 hrs; type: functional; conditions: ATCC 13315, 24 h, read-out: MBC99.9; how it was run: as §2
Cytochrome P450 2A6 = molecular target: T1, Cytochrome P450 2A6 (Homo sapiens, UniProt P11509); experiment: Inhibition of human microsomal CYP2A6; type: ADME
T1 sequence (P11509 whole entry): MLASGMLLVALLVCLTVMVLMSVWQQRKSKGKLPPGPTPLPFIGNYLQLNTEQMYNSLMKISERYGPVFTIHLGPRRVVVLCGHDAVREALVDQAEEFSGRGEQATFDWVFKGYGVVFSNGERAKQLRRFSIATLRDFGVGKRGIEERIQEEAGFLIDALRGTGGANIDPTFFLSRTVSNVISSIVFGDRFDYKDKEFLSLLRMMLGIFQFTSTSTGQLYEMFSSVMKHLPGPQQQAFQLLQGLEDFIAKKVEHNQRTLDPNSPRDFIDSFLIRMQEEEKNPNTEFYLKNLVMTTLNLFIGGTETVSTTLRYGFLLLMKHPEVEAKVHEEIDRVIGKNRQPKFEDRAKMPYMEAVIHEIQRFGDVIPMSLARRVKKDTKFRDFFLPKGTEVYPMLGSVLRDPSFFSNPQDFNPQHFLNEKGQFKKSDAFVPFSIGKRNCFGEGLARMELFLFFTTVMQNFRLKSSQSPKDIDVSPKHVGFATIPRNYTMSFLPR

SMILES | MIC (Escherichia coli [1]) [µg/mL] | MIC (Staphylococcus aureus [2]) [µg/mL] | MIC (Bacillus spizizenii [3]) [µg/mL] | MIC (Bacillus cereus [4]) [µg/mL] | MBC (Escherichia coli [5]) [µg/mL] | MBC (Staphylococcus aureus [6]) [µg/mL] | MBC (Bacillus spizizenii [7]) [µg/mL] | MBC (Bacillus cereus [8]) [µg/mL] | IC50 [9] [µM] | IC50 (MCF7) [µM] | IC50 (HeLa) [µM] | growth inhibition (GI) (Bacillus cereus [10]) | growth inhibition (GI) (Bacillus spizizenii [11]) | growth inhibition (GI) (Proteus vulgaris [12]) | growth inhibition (GI) (Staphylococcus aureus [13]) | growth inhibition (GI) (Klebsiella pneumoniae [14]) | growth inhibition (GI) (Escherichia coli [15]) | MIC (Klebsiella pneumoniae [16]) [µg/mL] | MIC (Proteus vulgaris [17]) [µg/mL] | MBC (Klebsiella pneumoniae [18]) [µg/mL] | also measured
CC1(C)S[C@@H]2[C@H](NC(=O)[C@H](N)c3ccccc3)C(=O)N2[C@H]1C(=O)O [AMPICILLIN] | 10 (≈ 28.6 µM) | 4 (≈ 11.4 µM) | 5 (≈ 14.3 µM) | 4 (≈ 11.4 µM) | 18 (≈ 51.5 µM) | 6 (≈ 17.2 µM) | 10 (≈ 28.6 µM) | 8 (≈ 22.9 µM) |  |  |  |  |  |  |  |  |  |  |  |  | 
Cc1ccc(-c2nn(-c3nc(-c4cc5cc(Br)ccc5oc4=O)cs3)cc2C=O)cc1 | 135 (≈ 273 µM) | 138 (≈ 280 µM) | 125 (≈ 254 µM) | 126 (≈ 256 µM) | 270 (≈ 548 µM) | 275 (≈ 559 µM) | 250 (≈ 508 µM) | 250 (≈ 508 µM) | 20.9 | 35.2 | 14.1 | Active | Active | Active | Active | Active | Active | 124 (≈ 252 µM) | 122 (≈ 247 µM) | 250 (≈ 508 µM) | MBC (Proteus vulgaris [19]): 240 µg/mL (≈ 487 µM); Ki (Cytochrome P450 2A6): 0.00154 µM
COc1cccc2cc(-c3csc(-n4cc(C=O)c(-c5ccc(Cl)cc5)n4)n3)c(=O)oc12 | 125 (≈ 270 µM) | 139 (≈ 300 µM) | 133 (≈ 286 µM) | 126 (≈ 272 µM) | 185 (≈ 399 µM) | 275 (≈ 593 µM) | 260 (≈ 560 µM) | 250 (≈ 539 µM) | 38.2 | 71.7 | 41.9 | Active | Active | Active | Active | Active | Active | 129 (≈ 278 µM) | 132 (≈ 285 µM) | 260 (≈ 560 µM) | MBC (Proteus vulgaris [19]): 260 µg/mL (≈ 560 µM); Ki (Cytochrome P450 2A6): 0.00327 µM
